Experimental findings from ChEMBL document CHEMBL5653631, “A Potent and Selective ULK1 Inhibitor Suppresses Autophagy and Sensitizes Cancer Cells to Nutrient Stress” (iScience, 2018) are described below.

Molecules are shown by their SMILES.

The target in experiment [1] is Casein kinase II subunit alpha' (Homo sapiens) (UniProt P19784). The experiment in a line: Inhibition of human recombinant CK2a2 at 15 nM related to control ULK1.
For experiment [2], the target named is T1, Serine/threonine-protein kinase A-Raf (Homo sapiens) (UniProt P10398).
T1 sequence (whole entry): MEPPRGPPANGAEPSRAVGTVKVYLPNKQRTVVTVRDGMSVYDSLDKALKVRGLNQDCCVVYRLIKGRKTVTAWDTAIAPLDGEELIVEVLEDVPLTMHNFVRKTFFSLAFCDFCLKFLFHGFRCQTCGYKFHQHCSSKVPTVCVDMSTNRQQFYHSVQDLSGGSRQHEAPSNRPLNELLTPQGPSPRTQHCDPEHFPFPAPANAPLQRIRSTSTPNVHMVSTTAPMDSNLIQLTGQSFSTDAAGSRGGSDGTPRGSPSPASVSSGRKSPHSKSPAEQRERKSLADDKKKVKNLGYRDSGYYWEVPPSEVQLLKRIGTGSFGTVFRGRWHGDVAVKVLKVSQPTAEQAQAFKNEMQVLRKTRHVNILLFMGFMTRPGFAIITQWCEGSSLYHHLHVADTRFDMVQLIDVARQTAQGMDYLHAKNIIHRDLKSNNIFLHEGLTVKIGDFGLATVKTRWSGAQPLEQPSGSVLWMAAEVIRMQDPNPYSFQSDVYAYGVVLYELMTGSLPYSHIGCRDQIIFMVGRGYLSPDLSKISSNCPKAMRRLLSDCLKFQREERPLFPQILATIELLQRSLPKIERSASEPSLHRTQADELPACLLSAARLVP
Description: Inhibition of human recombinant ARAF at 15 nM in presence of ATP by radiometric assay relative to control. The procedure, abridged:
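Panel of 327 recombinant human kinases, each assayed in vitro by radiometric activity assay in duplicate at a single inhibitor concentration per compound, chosen with reference to its ULK1 inhibition. Activity remaining was expressed as percent of vehicle control, and percent inhibition was calculated as 100 minus percent activity remaining.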

In experiment [3] the target is T2, MAP/microtubule affinity-regulating kinase 4 (Homo sapiens) (UniProt Q96L34).
T2 sequence (whole entry): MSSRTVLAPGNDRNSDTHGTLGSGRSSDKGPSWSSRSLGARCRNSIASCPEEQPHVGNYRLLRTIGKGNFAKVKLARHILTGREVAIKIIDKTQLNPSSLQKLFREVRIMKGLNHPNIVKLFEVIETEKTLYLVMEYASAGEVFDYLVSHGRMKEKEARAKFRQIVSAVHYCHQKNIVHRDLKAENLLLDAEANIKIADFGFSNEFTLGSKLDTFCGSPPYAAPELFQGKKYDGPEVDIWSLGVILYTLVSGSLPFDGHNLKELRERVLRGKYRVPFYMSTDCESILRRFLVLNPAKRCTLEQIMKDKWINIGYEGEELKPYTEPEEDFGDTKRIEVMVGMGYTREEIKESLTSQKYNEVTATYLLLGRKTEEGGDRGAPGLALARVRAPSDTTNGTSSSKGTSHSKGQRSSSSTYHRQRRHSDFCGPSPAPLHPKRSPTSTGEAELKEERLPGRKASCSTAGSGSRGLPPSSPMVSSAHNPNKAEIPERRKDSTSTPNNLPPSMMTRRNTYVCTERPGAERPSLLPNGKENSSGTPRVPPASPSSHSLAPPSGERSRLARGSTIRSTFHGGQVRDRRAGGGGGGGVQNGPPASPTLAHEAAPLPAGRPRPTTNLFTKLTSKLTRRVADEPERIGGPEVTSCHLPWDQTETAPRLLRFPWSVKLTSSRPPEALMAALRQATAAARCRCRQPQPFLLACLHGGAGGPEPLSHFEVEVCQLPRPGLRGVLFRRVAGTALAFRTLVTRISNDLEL
The experiment in a line: Inhibition of human recombinant MARK4 at 15 nM related to control ULK1.

Experiment [4] addresses Cyclin-dependent kinase 18 (Homo sapiens) (UniProt Q07002). Description: Inhibition of human recombinant PCTAIRE3 at 40 nM related to control ULK1.
Experiment [5] concerns the target T3, TGF-beta receptor type-1 (Homo sapiens) (UniProt P36897).
T3 sequence (whole entry): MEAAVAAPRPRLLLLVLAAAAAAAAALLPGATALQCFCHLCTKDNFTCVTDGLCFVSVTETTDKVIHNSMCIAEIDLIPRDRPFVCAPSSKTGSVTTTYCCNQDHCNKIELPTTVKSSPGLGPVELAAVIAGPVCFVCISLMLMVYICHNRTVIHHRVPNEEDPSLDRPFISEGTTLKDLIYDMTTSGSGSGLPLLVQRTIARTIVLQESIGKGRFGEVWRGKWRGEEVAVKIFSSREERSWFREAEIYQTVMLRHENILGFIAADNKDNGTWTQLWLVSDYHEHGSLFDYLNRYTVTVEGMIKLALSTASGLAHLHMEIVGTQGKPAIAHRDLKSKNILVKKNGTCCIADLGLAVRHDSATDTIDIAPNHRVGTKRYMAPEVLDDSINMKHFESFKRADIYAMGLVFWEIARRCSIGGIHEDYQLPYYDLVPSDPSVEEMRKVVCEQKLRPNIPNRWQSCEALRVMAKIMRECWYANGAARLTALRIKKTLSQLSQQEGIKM
Description: Inhibition of human recombinant TGFbR1 at 40 nM related to control ULK1.

For experiment [6], the target named is Serine/threonine-protein kinase pim-3 (Homo sapiens) (UniProt Q86V86). Description: Inhibition of human recombinant PIM3 at 40 nM in presence of ATP by radiometric assay relative to control.
For experiment [7], the target named is T4, Serine/threonine-protein kinase 17B (Homo sapiens) (UniProt O94768).
T4 sequence (whole entry): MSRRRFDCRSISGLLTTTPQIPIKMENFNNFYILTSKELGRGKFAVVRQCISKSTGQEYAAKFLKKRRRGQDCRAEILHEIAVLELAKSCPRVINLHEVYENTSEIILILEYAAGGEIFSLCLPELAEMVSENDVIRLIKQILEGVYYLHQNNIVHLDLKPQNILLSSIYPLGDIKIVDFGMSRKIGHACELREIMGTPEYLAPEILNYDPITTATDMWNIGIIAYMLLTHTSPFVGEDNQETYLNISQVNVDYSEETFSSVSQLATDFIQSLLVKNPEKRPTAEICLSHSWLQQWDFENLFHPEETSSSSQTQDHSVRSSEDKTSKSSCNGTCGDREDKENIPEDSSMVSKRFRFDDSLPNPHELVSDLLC
The experiment in a line: Inhibition of human recombinant DRAK2 at 500 nM related to control ULK1.

The target of experiment [8] is Casein kinase I isoform gamma-1 (Homo sapiens) (UniProt Q9HCP0). Description: Inhibition of human recombinant CK1g1 at 500 nM related to control ULK1.
Sequence of Casein kinase I isoform gamma-1 (Homo sapiens) (Q9HCP0 whole entry, looked up, canonical isoform): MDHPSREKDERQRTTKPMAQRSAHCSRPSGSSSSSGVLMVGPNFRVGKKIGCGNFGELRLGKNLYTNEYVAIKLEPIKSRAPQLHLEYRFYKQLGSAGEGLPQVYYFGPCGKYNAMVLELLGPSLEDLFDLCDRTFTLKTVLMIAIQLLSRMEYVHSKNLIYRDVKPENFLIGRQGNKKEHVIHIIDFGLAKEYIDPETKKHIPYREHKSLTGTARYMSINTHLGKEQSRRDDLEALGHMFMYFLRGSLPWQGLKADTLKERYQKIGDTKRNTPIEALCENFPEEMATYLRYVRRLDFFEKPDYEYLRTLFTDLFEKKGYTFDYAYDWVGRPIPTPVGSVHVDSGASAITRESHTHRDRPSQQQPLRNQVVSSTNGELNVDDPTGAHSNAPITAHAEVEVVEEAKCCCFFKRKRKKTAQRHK
In experiment [9] the target is Serine/threonine-protein kinase 24 (Homo sapiens) (UniProt Q9Y6E0). The experiment in a line: Inhibition of human recombinant MST3 at 500 nM related to control ULK1.
Sequence of Serine/threonine-protein kinase 24 (Homo sapiens) (Q9Y6E0 whole entry, looked up): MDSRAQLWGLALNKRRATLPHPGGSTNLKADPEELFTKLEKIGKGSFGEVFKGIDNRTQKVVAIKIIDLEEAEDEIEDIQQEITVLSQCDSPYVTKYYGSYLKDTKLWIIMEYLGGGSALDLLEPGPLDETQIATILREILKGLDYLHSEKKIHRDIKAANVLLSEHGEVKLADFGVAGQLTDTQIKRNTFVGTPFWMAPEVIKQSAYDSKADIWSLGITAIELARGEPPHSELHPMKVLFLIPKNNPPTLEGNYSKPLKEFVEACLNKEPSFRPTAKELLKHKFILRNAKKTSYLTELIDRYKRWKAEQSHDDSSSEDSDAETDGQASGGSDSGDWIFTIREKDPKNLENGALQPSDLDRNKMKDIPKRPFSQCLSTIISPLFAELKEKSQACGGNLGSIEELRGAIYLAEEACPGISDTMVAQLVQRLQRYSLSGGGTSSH
The species named for another experiment is Homo sapiens. Description: Inhibition of human recombinant KHS1 at 500 nM in presence of ATP by radiometric assay relative to control.

Sequence of Cyclin-dependent kinase 18 (Homo sapiens) (Q07002 whole entry): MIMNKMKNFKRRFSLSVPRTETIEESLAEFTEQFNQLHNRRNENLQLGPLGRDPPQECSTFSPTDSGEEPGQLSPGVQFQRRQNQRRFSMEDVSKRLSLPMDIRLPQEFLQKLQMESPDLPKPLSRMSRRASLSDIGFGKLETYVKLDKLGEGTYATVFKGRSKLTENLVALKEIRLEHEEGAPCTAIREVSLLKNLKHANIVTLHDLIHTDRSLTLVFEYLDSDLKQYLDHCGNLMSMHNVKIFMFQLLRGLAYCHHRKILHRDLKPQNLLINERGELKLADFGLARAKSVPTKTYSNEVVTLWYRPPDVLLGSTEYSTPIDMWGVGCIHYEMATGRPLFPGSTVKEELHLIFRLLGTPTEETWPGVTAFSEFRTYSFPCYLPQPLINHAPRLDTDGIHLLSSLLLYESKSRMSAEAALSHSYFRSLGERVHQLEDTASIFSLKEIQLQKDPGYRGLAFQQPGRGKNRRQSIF
Sequence of Casein kinase II subunit alpha' (Homo sapiens) (P19784 whole entry, looked up): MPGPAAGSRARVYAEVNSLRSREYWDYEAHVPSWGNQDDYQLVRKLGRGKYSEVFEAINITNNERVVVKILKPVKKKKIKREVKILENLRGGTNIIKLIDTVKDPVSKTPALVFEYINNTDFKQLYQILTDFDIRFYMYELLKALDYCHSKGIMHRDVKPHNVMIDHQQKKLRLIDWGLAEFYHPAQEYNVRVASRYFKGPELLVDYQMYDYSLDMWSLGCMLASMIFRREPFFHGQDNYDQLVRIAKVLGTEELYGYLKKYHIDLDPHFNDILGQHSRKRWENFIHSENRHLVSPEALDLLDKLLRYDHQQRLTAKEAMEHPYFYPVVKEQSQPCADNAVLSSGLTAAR

Consider `CC(C)[C@H](NC(=O)c1cc(-c2cnn3cc(-c4ccc(OCCN5CCCCC5)cc4)cnc23)cs1)C(F)(F)F`, for which the values for the fold change (FC) in experiment [1] and in experiment [3] were 0.06 and 0.48, respectively. Also, the inhibition (as a rule, the share of the control response that was lost under treatment) in experiment [2] is 6%.
In the case of `O=C(N[C@@H](C1CC1)C(F)(F)F)c1cc(-c2cnn3cc(-c4ccc(F)cc4)cnc23)cs1`, the fold change (FC) in [4] turned out to be 0.42; in experiment [5], 0. In addition, in [6], the inhibition was 0%.
Consider `CNC(=O)c1ccccc1Oc1nc(Nc2cc(OC)c(OC)c(OC)c2)ncc1Br`, for which the fold change (FC) worked out at 0.08 in experiment [7], 0 in [8] and 0.78 in experiment [9]. In addition, the inhibition in the experiment listed under Homo sapiens turned out to be 11%.
